An excerpt weighted towards active compounds, which were near 2.3% of everything screened.
TRPC4 act: activators of mouse TRPC4 channel; B-score at 10 µM; AID 2237; actives 0.49% (n = 310,000); HEK293 TRPC4beta/mu-opioid, Fluo4 calcium fluorescence; stronger effect = higher value; Q9QUQ5;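 active means B-score above 5 SD of library B-scores, and initial fluorescence ratio not above library mean plus 5 SD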;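 further: positive B-score marks a calcium rise read as TRPC4 activation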
Target sequence (Q9QUQ5 whole entry, looked up): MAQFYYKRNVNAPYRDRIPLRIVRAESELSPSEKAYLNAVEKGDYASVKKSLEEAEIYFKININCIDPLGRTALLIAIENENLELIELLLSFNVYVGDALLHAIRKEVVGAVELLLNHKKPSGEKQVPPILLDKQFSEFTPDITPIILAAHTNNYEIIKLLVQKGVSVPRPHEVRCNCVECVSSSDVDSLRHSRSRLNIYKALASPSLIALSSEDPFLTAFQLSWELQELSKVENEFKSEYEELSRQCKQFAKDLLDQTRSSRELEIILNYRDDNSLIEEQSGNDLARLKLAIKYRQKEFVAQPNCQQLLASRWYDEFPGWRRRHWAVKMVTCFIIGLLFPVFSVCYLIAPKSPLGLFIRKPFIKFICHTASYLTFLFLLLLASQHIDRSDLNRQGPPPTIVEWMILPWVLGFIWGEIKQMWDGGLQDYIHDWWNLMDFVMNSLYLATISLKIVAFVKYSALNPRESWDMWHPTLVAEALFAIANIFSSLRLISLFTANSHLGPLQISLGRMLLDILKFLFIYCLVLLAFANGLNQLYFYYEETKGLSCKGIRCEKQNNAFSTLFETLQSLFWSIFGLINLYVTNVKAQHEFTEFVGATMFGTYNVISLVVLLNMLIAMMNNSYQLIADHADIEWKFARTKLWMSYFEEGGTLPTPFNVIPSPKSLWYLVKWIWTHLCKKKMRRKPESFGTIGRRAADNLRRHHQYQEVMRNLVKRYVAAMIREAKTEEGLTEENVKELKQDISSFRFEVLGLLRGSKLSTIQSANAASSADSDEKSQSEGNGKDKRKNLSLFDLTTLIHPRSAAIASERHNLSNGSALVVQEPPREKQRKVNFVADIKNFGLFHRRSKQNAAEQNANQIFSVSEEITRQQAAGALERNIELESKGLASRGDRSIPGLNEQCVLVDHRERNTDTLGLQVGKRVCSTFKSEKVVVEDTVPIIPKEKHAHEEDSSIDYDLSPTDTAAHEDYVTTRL
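Incubation: 45 min room-temperature Fluo4 loading, 110 s read / System: HEK293 cells stably co-expressing mouse TRPC4beta and mu-opioid receptor / Signal: Fluo4 fluorescence, kinetic / Control set: buffer (low) and maximal DAMGO (high) / Measure: integrated baseline-normalised fluorescence ratio, converted to per-well B score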
TRPC4 block: blocks the mouse TRPC4 cation channel; Q9QUQ5; HEK293 TRPC4beta/mu-opioid, DAMGO-evoked Fluo4 calcium flux; stronger effect = lower value; B-score at 10 µM; actives 0.39% (n = 300,000);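 active means B-score over 3 SD under the library average, no early fluorescence shift, positive overall ratio signal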
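Assay system: HEK293 cells with stable TRPC4beta plus mu-opioid receptor expression; Probe or stimulus: DAMGO in two steps, submaximal then maximal; Dosing: single-point compound dosing; Measured by: Fluo4 calcium-dye fluorescence, kinetic read; Read-out basis: B score from integrated Fluo4 fluorescence ratio.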
TRPC4 potent: TRPC4 (mouse) allosteric potentiation; Q9QUQ5; HEK293 TRPC4beta/mu-opioid, DAMGO EC20, Fluo-4 Ca2+ flux; stronger effect = higher value; B-score at 10 µM; actives 0.42% (n = 310,000); AID 2227;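 active means B-score of calcium response area above 5 SD of library B-scores, with initial fluorescence ratio within 5 SD of library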;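 further: B-score of integrated fluorescence ratio over time as area under calcium response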
TRPC6 inh: mouse TRPC6 channel inhibition | Q61143 | HEK293-TRPC6, membrane potential dye, ACh-evoked depolarization; stronger effect = lower value | B-score at 10 µM | actives 1.1% (n = 310,000);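 active means B-score under library mean minus 3 SD, initial fluorescence not abnormally high, positive integrated signal ratio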;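 further: B-score derived from integrated fluorescence ratio over the kinetic read; more negative B-score means stronger inhibition of depolarization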
TRPC6 act: activators of mouse TRPC6 channel. Q61143. B-score at 10 µM. actives 0.13% (n = 310,000). HEK293-TRPC6 membrane potential dye fluorescence; stronger effect = higher value;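 active means B-score of the integrated fluorescence ratio above library mean plus 3 SD, and starting fluorescence ratio within library mean plus 5 SD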;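 further: higher score means more depolarization so channel activation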
Numbers without * were called inactive; i = inactive.

SMILES | TRPC4 act | TRPC4 block | TRPC4 potent | TRPC6 inh | TRPC6 act
O=C(NNS(=O)(=O)c1ccc(Br)cc1)c1ccccc1-n1cccc1 | i | i | i | i | i
CCN(CC)CCC(O)(c1ccccc1)C1CCCCC1 (stereo not given) | i | i | i | i | i
CCn1cc(CN2CCC(n3nccc3NC(=O)CCOc3ccccc3)CC2)c(C)n1 | i | i | i | i | i
O=C(/C=C/c1cccs1)NC(=S)NNC(=O)c1ccccc1O | 47* | i | i | i | i
Cc1ccc(Oc2ccccc2NC(=O)CSCC(=O)Nc2cc(C)on2)cc1 | i | -6* | i | i | i
CNC(=S)N1N=C(c2ccc(C)cc2)CC1c1ccc(OC)cc1 (stereo not given) | i | i | i | i | i
CCCC(=O)c1ccc(N2CCN(C(=O)c3ccccc3)CC2)c(F)c1 | i | i | i | i | i
CN(CCNC(=O)CCCOc1cc(=O)n(C)c2ccccc12)Cc1ccccc1 | 99* | i | i | i | i
CN(C(=O)COc1ccc(-c2nnco2)cc1)C1CCS(=O)(=O)C1 (stereo not given) | i | i | i | i | i
CCN(CC)c1ncnc2c1[nH]c1ccccc12 | i | -5* | i | i | i
Nc1cc(N2CCCCC2)c([N+](=O)[O-])cc1Cl | i | -6* | i | i | i
CC1CN(C(=O)c2ccc(CNS(=O)(=O)c3cccc(Cl)c3)cc2)CC(C)O1 (stereo not given) | i | i | i | i | i
Cc1ccc(NC(=S)N(CCCN(C)C)Cc2cc3cc4c(cc3[nH]c2=O)OCO4)c(C)c1 | i | -6* | i | i | i
CCN1CCN(Cc2nc3c(c(=O)[nH]c(=O)n3C)n2Cc2ccccc2Cl)CC1 | i | i | 28* | i | i
CC(C)(C)c1ccc(S(=O)(=O)Nc2ccc(C(=O)N3CCCC3)cc2)cc1 | i | i | i | i | i
O=C(NC1CCCCC1)C1CCCN1C(=O)Nc1ccccc1 (stereo not given) | i | i | i | i | i
Cc1cc(C)cc(N(CC(=O)N2CCCCCC2)S(C)(=O)=O)c1 | i | i | i | i | i
CCC(NC(=O)Nc1nnc(C(F)(F)F)s1)(C(F)(F)F)C(F)(F)F | i | i | i | -6.1* | i
CCN(C(=O)COC(=O)c1cc2c(s1)CCCCC2)C1CCS(=O)(=O)C1 (stereo not given) | i | i | i | i | i
CC(C)c1cc(C(=O)N2CCCC(C(=O)c3ccc4ccccc4c3)C2)on1 (stereo not given) | i | i | i | i | i
CC[C@@H](C(=O)[C@@H](C)[C@@H](O)[C@H](C)CCc1ccc(C)c(O)c1C(=O)O)[C@H]1O[C@](CC)([C@H]2CC[C@](O)(CC)[C@H](C)O2)C[C@@H]1C | 160* | i | i | i | i
CC(=O)CC(=O)NC(=NC1CCCCC1)Nc1nc(C)cc(C)n1 | i | i | i | i | i
O=C(O)CC(c1cccc2ccccc12)N1Cc2ccccc2C1=O (stereo not given) | i | i | 34* | i | i
CC(C)CN1CCN(Cc2cccn2-c2cccnc2)CC1CCO (stereo not given) | i | i | i | i | i
COc1ccc(S(=O)(=O)NCC(c2ccc(F)cc2)N2CCN(C)CC2)cc1 (stereo not given) | i | i | i | i | i
SMILES | TRPC4 act | TRPC4 block | TRPC4 potent | TRPC6 inh | TRPC6 act
CCOC(=O)CCSc1nnc(-c2cccnc2)n1-c1ccccc1OC | i | -8* | i | i | i
O=C(COc1ccc(-c2ccccc2)cc1)N1CCN(C(=O)c2cccs2)CC1 | i | i | i | i | i
Cc1sc2ncnc(NCC(c3ccco3)N(C)C)c2c1C (stereo not given) | 188* | i | i | i | i
CSCCC(NC(=O)c1ccccc1)C(=O)N/N=C(\C)Cc1ccccc1 (stereo not given) | i | i | i | i | i
CN(C)CCCNc1ncnc2c1cnn2Cc1ccccc1Cl | i | i | 18* | i | i
CNC(=S)N/N=C(\C)c1ccc(C(C)(C)C)cc1 | i | i | 11* | i | i
CCOC(=O)N1CCC(N2Cc3cccc(C(=O)Nc4ccccc4OC)c3C2=O)CC1 | i | i | i | i | i
Cc1c[n+](CC(=O)c2ccccc2)c(C)cn1 | i | i | i | i | i
Cc1nc2cc(NC(=O)N3CCCC3)ccc2n1C | i | i | i | i | i

From PubChem BioAssay
